What was measured:
[1] = test system: Mus musculus; assay: Toxicity tested by rotarod test for neurologic deficit at interval of 30 min when 30 mg/kg was administered intraperitoneally; shows activity; assay type: organism-based; parameters: dose 30 mg/kg, route intraperitoneal; conditions: in vivo, ip, 0.5 h
Method in brief: (§1)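 Male Carworth Farms number-one mice dosed ip with compound in 30% polyethylene glycol 400. Each mouse was placed on a 1-in.-diameter knurled plastic rod rotating at 6 rpm. Neurologic toxicity was scored as failure to stay on the rod for 1 min. Screening doses were 30, 100, 300 and sometimes 600 mg/kg, tested at 30 min and 4 h. TD50 was read by the graphical method.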

[2] = test system: Mus musculus; assay: Toxicity tested by rotarod test for neurologic deficit at interval of 4 hr when 100 mg/kg was administered intraperitoneally; shows activity; assay type: organism-based; parameters: dose 100 mg/kg, route intraperitoneal; conditions: in vivo, ip; method in brief: as §1
[3] = organism: Mus musculus; assay: Effective dose evaluated against maximal electric seizures (MES) or convulsions in mice; activity value ranges from 2.18-3.07; assay type: functional
[4] = test system: Mus musculus; assay: Toxicity tested by rotarod test for neurologic deficit at interval of 30 min when 600 mg/kg was administered intraperitoneally; shows activity; assay type: organism-based; parameters: dose 600 mg/kg, route intraperitoneal; conditions: in vivo, ip, 0.5 h; method in brief: as §1
[5] = test system: Mus musculus; assay: Anticonvulsant activity of 300 mg/kg after 30 min. of intraperitoneal administration in mice against maximum electroshock seizures (MES); compound shows activity; assay type: functional, organism-based; parameters: dose 300 mg/kg
[6] = test system: Mus musculus; assay: Toxicity tested by rotarod test for neurologic deficit at interval of 4 hr when 600 mg/kg was administered intraperitoneally; no activity; assay type: organism-based; parameters: dose 600 mg/kg, route intraperitoneal; conditions: in vivo, ip; method in brief: as §1
[7] = test system: Mus musculus; assay: Anticonvulsant activity of 600 mg/kg after 4 hr of intraperitoneal administration in mice against maximum electroshock seizures (MES); compound shows activity; assay type: functional, organism-based; parameters: dose 600 mg/kg
[8] = test system: Mus musculus; assay: Anticonvulsant activity of 600 mg/kg of compound against subcutaneous induced metrazole convulsions at interval of 30 min administered intraperitoneally in mice; compound shows activity; assay type: functional, organism-based; parameters: dose 600 mg/kg
[9] = test system: Mus musculus; assay: Anticonvulsant activity of 600 mg/kg of compound against subcutaneous induced metrazole convulsions at interval of 4 hr administered intraperitoneally in mice; compound does not show activity; assay type: functional, organism-based; parameters: dose 600 mg/kg
[10] = test system: Mus musculus; assay: Toxicity tested by rotarod test for neurologic deficit at interval of 30 min when 600 mg/kg was administered intraperitoneally; no activity; assay type: organism-based; parameters: dose 600 mg/kg, route intraperitoneal; conditions: in vivo, ip, 0.5 h; method in brief: as §1
[11] = organism: Mus musculus; assay: Effective dose evaluated against maximal electric seizures (MES) or convulsions in mice;activity value ranges from 66.58-109.74; assay type: functional
[12] = Toxic dose was determined by the rotarod test in mice; assay type: toxicity, organism-based; conditions: mouse, in vivo
[13] = Protective index as the ratio of TD50 value against MES to that of ED50 value against MES.; assay type: ADME; conditions: read-out: PI
Method in brief: (§2)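 Protective index = rotorod TD50 divided by ED50 (MES or scMet), both from ip dosing in male Carworth Farms number-one mice, medians obtained graphically.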

[14] = organism: Mus musculus; assay: Effective dose evaluated against maximal electric seizures (MES) or convulsions in mice; activity value ranges from 246.97-337.89; assay type: functional
[15] = test system: Mus musculus; assay: Effective dose was evaluated for its anticonvulsant activity against subcutaneous induced metrazole convulsions in mice; activity value ranges from 122.64-177.02; assay type: functional; conditions: sc
[16] = test system: Mus musculus; assay: Toxicity tested by rotarod test for neurologic deficit at interval of 30 min when 100 mg/kg was administered intraperitoneally; shows activity; assay type: organism-based; parameters: dose 100 mg/kg, route intraperitoneal; conditions: in vivo, ip, 0.5 h; method in brief: as §1
[17] = test system: Mus musculus; assay: Toxicity tested by rotarod test for neurologic deficit at interval of 4 hr when 600 mg/kg was administered intraperitoneally; shows activity; assay type: organism-based; parameters: dose 600 mg/kg, route intraperitoneal; conditions: in vivo, ip; method in brief: as §1
[18] = Protective index as the ratio of TD50 value against scMET to that of ED50 value against scMET.; assay type: ADME; conditions: read-out: PI; method in brief: as §2
[19] = test system: Mus musculus; assay: Effective dose was evaluated for its anticonvulsant activity against subcutaneous induced metrazole convulsions in mice; activity value ranges from 38.83-46.00; assay type: functional; conditions: sc
[20] = Toxic dose was determined by the rotarod test in mice activity value ranges from 153.02-189.96; assay type: toxicity, organism-based; conditions: mouse, in vivo
[21] = Toxic dose was determined by the rotarod test in mice; activity value ranges from 98.01-127.65; assay type: toxicity, organism-based; conditions: mouse, in vivo
[22] = test system: Mus musculus; assay: Toxicity tested by rotarod test for neurologic deficit at interval of 4 hr when 300 mg/kg was administered intraperitoneally; shows activity; assay type: organism-based; parameters: dose 300 mg/kg, route intraperitoneal; conditions: in vivo, ip; method in brief: as §1
[23] = test system: Mus musculus; assay: Toxicity tested by rotarod test for neurologic deficit at interval of 4 hr when administered intraperitoneally; LD50 < 600 mg/kg; assay type: organism-based; parameters: dose 600 mg/kg, route intraperitoneal; conditions: in vivo, ip
[24] = Toxic dose was determined by the rotarod test in mice; activity value ranges from 88.85-119.90; assay type: toxicity, organism-based; conditions: mouse, in vivo
[25] = organism: Mus musculus; assay: Effective dose evaluated against maximal electric seizures (MES) or convulsions in mice; activity value ranges from 12.50-31.75; assay type: functional
[26] = test system: Mus musculus; assay: Toxicity tested by rotarod test for neurologic deficit at interval of 30 min when 300 mg/kg was administered intraperitoneally; shows activity; assay type: organism-based; parameters: dose 300 mg/kg, route intraperitoneal; conditions: in vivo, ip, 0.5 h; method in brief: as §1
[27] = organism: Mus musculus; assay: Effective dose evaluated against maximal electric seizures (MES) or convulsions in mice; activity value ranges from 39.77-53.41; assay type: functional
[28] = Toxic dose was determined by the rotarod test in mice; activity value ranges from 130.89-161.13; assay type: toxicity, organism-based; conditions: mouse, in vivo
[29] = organism: Mus musculus; assay: Effective dose evaluated against maximal electric seizures (MES) or convulsions in mice; activity value ranges from 14.70-19.13; assay type: functional
[30] = Toxic dose was determined by the rotarod test in mice; activity value ranges from 40.62-57.10; assay type: toxicity, organism-based; conditions: mouse, in vivo
[31] = organism: Mus musculus; assay: Effective dose evaluated against maximal electric seizures (MES) or convulsions in mice; activity value ranges from 56.16-105.53; assay type: functional
[32] = Toxic dose was determined by the rotarod test in mice; activity value ranges from 556.77-815.69; assay type: toxicity, organism-based; conditions: mouse, in vivo
[33] = Toxic dose was determined by the rotarod test in mice; activity value ranges from 156.61-251.07; assay type: toxicity, organism-based; conditions: mouse, in vivo
[34] = organism: Mus musculus; assay: Effective dose evaluated against maximal electric seizures (MES) or convulsions in mice; activity value ranges from 38.02-50.30; assay type: functional

For `Cc1cccc(C)c1NC(=O)c1ccc(N)cc1` [AMELTOLIDE], the Toxicity [1] was “Activity”, the Toxicity [2] was “Activity” and the ED50 [3] was 2.6 mg/kg.
In the case of `Cc1ccc(NC(=O)c2ccc(N)cc2)c(C)c1`, the Toxicity [4] was “No activity”, the Activity [5] was “No activity” and the Toxicity [6] was “No activity”. The Activity [7] was “No activity”, the Activity [8] was “No activity” and the Activity [9] was “No activity”.
For `Cc1cccc(C(C)C)c1NC(=O)c1ccc(N)cc1`, the Toxicity [10] was “No activity”, the ED50 [11] was 86.1 mg/kg and the TD50 [12] was greater than 1500 mg/kg. The selectivity ratio [13] was greater than 17.4.
With `CCCC(CCC)C(=O)O` [VALPROIC ACID] the ED50 [14] was 272 mg/kg and the ED50 [15] was 149 mg/kg.
For `Cc1ccc(NC(=O)c2ccc(N)cc2)cc1`, the Toxicity [16] was “Activity” and the Toxicity [17] was “Activity”.
Compound `CC(NC(=O)c1ccc(N)cc1)c1ccccc1` (centres undefined) has a selectivity ratio [18] of 4.1, an ED50 [19] of 41.8 mg/kg and a TD50 [20] of 171 mg/kg. For the same compound, the selectivity ratio [13] was 9.5.
In the case of `Cc1ccc(C)c(NC(=O)c2ccc(N)cc2)c1`, the Toxicity [10] was “No activity” and the Toxicity [6] was “No activity”.
For `Nc1ccc(C(=O)Nc2ccccc2)cc1`, the selectivity ratio [18] was 1.88, the TD50 [21] was 111 mg/kg and the Toxicity [22] was “Activity”. The Toxicity [16] was “Activity” and the selectivity ratio [13] was 2.2.
With `Cc1cccc(NC(=O)c2ccc(N)cc2)c1C` the Toxicity [16] was “LD50 < 600 mg/kg”, the Toxicity [23] was “LD50 < 600 mg/kg” and the TD50 [24] was 104 mg/kg. The ED50 [25] was 25.2 mg/kg and the selectivity ratio [13] was 4.11.
In the case of `Cc1cccc(NC(=O)c2ccc(N)cc2)c1`, the selectivity ratio [18] was 1.62, the Toxicity [17] was “Activity” and the Toxicity [26] was “Activity”. The ED50 [27] was 47 mg/kg, the TD50 [28] was 143 mg/kg and the selectivity ratio [13] was 3.03.
In the case of `CCc1cccc(C(C)C)c1NC(=O)c1ccc(N)cc1`, the ED50 [29] was 16.7 mg/kg, the TD50 [30] was 49.1 mg/kg and the Toxicity [1] was “Activity”. For the same compound, the Toxicity [2] was “Activity” and the selectivity ratio [13] was 2.95.
For `CC(C)c1ccccc1NC(=O)c1ccc(N)cc1`, the Toxicity [4] was “No activity”, the ED50 [31] was 81.5 mg/kg and the TD50 [32] was 709 mg/kg. The Toxicity [6] was “No activity” and the selectivity ratio [13] was 8.7.
With `Cc1ccc(NC(=O)c2ccc(N)cc2)cc1C` the selectivity ratio [18] was 2.4, the TD50 [33] was 194 mg/kg and the Toxicity [16] was “Activity”. For the same compound, the Toxicity [17] was “Activity”, the ED50 [34] was 42.3 mg/kg and the selectivity ratio [13] was 4.59.
With `Cc1cc(C)cc(NC(=O)c2ccc(N)cc2)c1` the Toxicity [10] was “No activity” and the Toxicity [6] was “No activity”.
With `Cc1ccccc1NC(=O)c1ccc(N)cc1` the Toxicity [1] was “Activity” and the Toxicity [26] was “Activity”.

Source: ChEMBL document CHEMBL1123037, “Anticonvulsant activity of some 4-aminobenzanilides” (J Med Chem, 1985)
